From ChEMBL document CHEMBL4038284, “Synthesis of novel quinoline-based 4,5-dihydro-1H-pyrazoles as potential anticancer, antifungal, antibacterial and antiprotozoal agents” (Eur J Med Chem, 2017) come the findings set out here.

In brackets after ≈: the same amount, converted by molar mass.

For experiment [1], the system named is Cryptococcus neoformans. Put plainly: Antifungal activity against Cryptococcus neoformans ATCC 32264 incubated for 48 hrs under dark condition by broth microdilution method. In kind it is functional. As to conditions: ATCC 32264, 48 h. The gist of the method: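 CLSI M27-A3 broth microdilution in RPMI-1640, DMSO ≤1%, compounds at 250-0.98 µg/mL final. Inoculum 1-5 × 10^3 CFU/mL. Incubated 48 h at 30 °C in a moist dark chamber, read at OD405. MIC80 and MIC50 taken from % inhibition dose-response curves (mean ± SEM, triplicate). Amphotericin B was the positive control.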

The test system of another experiment is Pseudomonas aeruginosa. Put plainly: Antibacterial activity against Pseudomonas aeruginosa ATCC 27853 after 24 hrs by resazurin dye based microdilution assay. In kind it is functional. As to conditions: ATCC 27853, 24 h. In a few lines:
(§1)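 MIC taken as the lowest concentration giving visible inhibition and/or by resazurin (1 mg/mL). Gentamicin was the control. Run in duplicate, repeated at least three times.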

Another experiment concerns Trypanosoma cruzi. Put plainly: Antitrypanosomal activity against Trypanosoma cruzi Tulahuen intracellular amastigote harboring LacZ infected in human U937 cells after 72 hrs by CPRG/Nonidet reagent based spectrophotometric method. In kind it is functional, cell-based. As to conditions: U-937, 72 h. The gist of the method: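 U-937 cells at 2.5 × 10^5 cells/mL in RPMI-1640 with 10% serum and 0.1 µg/mL PMA were infected with β-galactosidase-transfected Tulahuen epimastigotes at 5 parasites per cell. Infected cells were exposed to 50, 12.5, 3.125 and 0.78 µg/mL for 72 h. CPRG (100 uM) and 0.1% Nonidet P-40 were added for 3 h, read at 570 nm. EC50 by Probit. Triplicate, at least two experiments; benznidazole as reference.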

Experiment [2] relates to Cryptococcus neoformans. Put plainly: Growth inhibition of Cryptococcus neoformans ATCC 32264 at 250 ug/ml incubated for 48 hrs under dark condition by broth microdilution method relative to control. As to conditions: ATCC 32264, 48 h, read-out: GI. In kind it is functional. In a few lines: (§2)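 CLSI M27-A3 broth microdilution in RPMI-1640, DMSO ≤1%. Inoculum 1-5 × 10^3 CFU/mL. Incubated 48 h at 30 °C, dark. % inhibition = 100 − (OD405 test − sterility control)/(OD405 growth control − sterility control), with growth and sterility control wells. Triplicate.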

The next experiment concerns Escherichia coli. Briefly: Antibacterial activity against Escherichia coli ATCC 25922 after 24 hrs by resazurin dye based microdilution assay. In kind it is functional. As to conditions: ATCC 25922, 24 h. In a few lines:
as §1

For the next experiment, the system named is Candida albicans. Put plainly: Growth inhibition of Candida albicans ATCC 10231 at 15.62 ug/ml incubated for 48 hrs under dark condition by broth microdilution method relative to control. In kind it is functional. As to conditions: ATCC 10231, 48 h, read-out: GI. The gist of the method:
as §2

With `O=Cc1cccc(Nc2ccnc3cc(Cl)ccc23)c1`, the MIC50 in the experiment on Cryptococcus neoformans [1] worked out at 250 µg/mL (≈ 884 µM). The MIC80 against Cryptococcus neoformans [1] came out at 250 µg/mL (≈ 884 µM). The values for the MIC against Pseudomonas aeruginosa and with Escherichia coli were greater than 1000 µg/mL and 62.5 µg/mL (≈ 221 µM), respectively. This molecule also returned an EC50 in the experiment on Trypanosoma cruzi of 1.15 µg/mL (≈ 4.07 µM). In addition, the inhibition of growth at 250 µg/mL in the experiment with Cryptococcus neoformans [2] came out at 100%. Besides, the inhibition of growth at 15.62 µg/mL in the experiment on Candida albicans turned out to be 10.8%.
